Results from PMC3660010 (Diabetologia, 2012).
Entries after “also recorded” stand apart in the source; their conditions may differ. Ends that are not written are not given here.

How the values were obtained:
[1] = test system: INS 832/13 insulinoma cells; assay: Cleaved caspase-3 Western blot, synthetic hIAPP-induced apoptosis; format: cell-based, rat; conditions: 20 μmol/l synthetic peptide, 24 h
[2] = test system: INS 832/13 insulinoma cells; assay: MTT assay, synthetic hIAPP-induced cytotoxicity; format: cell-based, rat; conditions: 48 h; for viable cells relative to vehicle control cells (MTT), peptide alone: 20 μmol/l synthetic peptide, INS 832/13, mean ± SEM
Outline: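 INS 832/13 cells were exposed to 20 μmol/l synthetic hIAPP plus 4, 40 or 400 nmol/l recombinant NEP or NEPx for 48 h, with vehicle (0.8% DMSO in media), 20 μmol/l rIAPP and 400 nmol/l transferrin controls. MTT added 1:10 from 5 mg/ml stock, 4 h at 37°C, HCl/isopropanol, A570. Viability as % of vehicle; mean ± SEM, n = 3 to 9, one-way ANOVA with Dunnett's test.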

[3] = test system: neprilysin (NEP); assay: 400 nmol/l recombinant NEP in 20 mmol/l MES buffer, pH 6.5; conditions: human, 37°C, up to 60 min
[4] = test system: NEP; conditions: cited from earlier work
[5] = target: NEP^E585V mutant (NEPx) (Homo sapiens, UniProt P08473, E585V); assay: Fluorogenic assay of NEPx activity, inhibition by phosphoramidon; format: biochemical; conditions: GAAF-4-MNA as substrate
[6] = target: T1, NEP (Homo sapiens, UniProt P08473); assay: Fluorogenic assay of NEP activity, inhibition by phosphoramidon; format: biochemical
[7] = target: T1, NEP; assay: Cleavage of peptide by neprilysin, reverse phase HPLC and mass spectrometry; format: biochemical; conditions: 37°C
Outline: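 Purified His-tagged recombinant human NEP (CHO-S-expressed, nickel-affinity and anion-exchange purified), 400 nmol/l, incubated with 20 μmol/l hIAPP (from 2.5 mmol/l DMSO stock) in 20 mmol/l MES, pH 6.5, 37°C for 60 min, with or without phosphoramidon; catalytically compromised E585V mutant run in parallel. Stopped with TFA to 0.5%, reverse-phase HPLC on C4 column; products collected manually for mass spectral identification.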

[8] = test system: hIAPP fibrils; assay: Transmission electron microscopy of hIAPP fibrils; format: biochemical, human; conditions: 37°C, 20 h; for hIAPP fibrils by TEM in the presence of protein: hIAPP 25 μmol/l with 0.5 μmol/l protein
[9] = test system: INS 832/13 insulinoma cells; assay: MTT assay, hIAPP overexpression-induced cytotoxicity; format: cell-based, rat; conditions: 48 h; for effect on hIAPP overexpression-induced cytotoxicity (MTT), 400 nmol/l protein: adenovirus prepro-hIAPP-GFP MOI 100, 400 nmol/l protein in media
Outline: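 INS 832/13 rat insulinoma cells (RPMI 1640, 11.1 mmol/l glucose, 10% FBS, 37°C, 5% CO2) transduced with adenovirus encoding prepro-hIAPP-GFP at MOI 100; GFP and prepro-rIAPP-GFP viruses as controls. Recombinant NEP or NEPx (4, 40, 400 nmol/l) or transferrin (400 nmol/l) added to media. After 48 h, MTT 4 h at 37°C, acidic isopropanol, A570; viability as % of vehicle control.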

[10] = target: NEPx (Homo sapiens, UniProt P08473, E585V); assay: Cleavage of hIAPP by catalytically compromised NEPx, reverse phase HPLC; format: biochemical; conditions: 20 μmol/l hIAPP, 400 nmol/l NEPx, 37°C, 1 h
Outline: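 Enzyme: recombinant human NEP ectodomain E585V mutant, expressed in CHO-S cells as a His-tagged growth hormone fusion. Purified by nickel affinity, PreScission removal of growth hormone, and MonoQ anion exchange. 20 μmol/l hIAPP incubated with the enzyme in 20 mmol/l MES, pH 6.5, at 37°C. Stopped with TFA to 0.5%. Reverse-phase HPLC on a C4 column.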

[11] = Fluorogenic assay of NEP activity with GAAF-4-MNA as substrate; format: biochemical; conditions: 100 μmol/l GAAF-4-MNA, 20 mmol/l MES pH 6.5, 37°C
[12] = 20 μmol/l synthetic hIAPP, mean ± SEM, n = 3 to 9

## rIAPP: synthetic rodent islet amyloid polypeptide, non-aggregating control [reference compound]
[1]
  induction of apoptosis (increase in cleaved caspase-3), peptide alone: but not rIAPP, induced apoptosis
[2]; n = 3 to 9
  viable cells relative to vehicle control cells (MTT), peptide alone: did not cause significant cytotoxicity

## IAPP (1–37, disulfide bridge 2–7, amide)
[3]
  cleaved bond: Arg11-Leu12, major; also recorded: Leu12-Ala13, major
[4]
  not cleaved: concluded that NEP did not cleave hIAPP

## CC(C)C[C@H](NP(=O)(O)O[C@@H]1O[C@@H](C)[C@H](O)[C@@H](O)[C@H]1O)C(=O)N[C@@H](Cc1c[nH]c2ccccc12)C(=O)O [phosphoramidon]
[5]
  activity of NEPx in the presence of phosphoramidon: undetectable levels
[6]; GAAF-4-MNA as substrate
  activity of NEP in the presence of phosphoramidon: undetectable levels
[6]; read-out: inhibition of NEP activity
  inhibition at 50 µM: > 99%
[7]; 20 μmol/l hIAPP, 400 nmol/l NEP, 60 min, HPLC
  effect of NEP inhibitor on hIAPP cleavage by NEP: blocked

## ILSSTNVGSNTY-NH2
[7]; product of hIAPP (20 μmol/l) with 400 nmol/l NEP, initially increased with time, then decreased (HPLC)
  further cleavage of the product by NEP: appeared to be further cleaved

## TF: transferrin used as protein control [reference compound]
[2]; [12]
  viable cells (MTT) with hIAPP in the presence of 400 nmol/l protein: did not protect
[8]
  hIAPP fibrils by TEM in the presence of protein: fibrils were observed
[9]
  effect on hIAPP overexpression-induced cytotoxicity (MTT), 400 nmol/l protein: had no effect

## CC[C@H](C)[C@H](NC(=O)[C@H](C)NC(=O)CNC(=O)[C@H](Cc1ccccc1)NC(=O)[C@H](CC(N)=O)NC(=O)[C@H](CC(N)=O)NC(=O)[C@H](CO)NC(=O)[C@H](CO)NC(=O)[C@H](Cc1c[nH]cn1)NC(=O)[C@@H](NC(=O)[C@H](CC(C)C)NC(=O)[C@H](Cc1ccccc1)NC(=O)[C@H](CC(N)=O)NC(=O)[C@H](C)NC(=O)[C@H](CC(C)C)NC(=O)[C@H](CCCNC(=N)N)NC(=O)[C@H](CCC(N)=O)NC(=O)[C@@H](NC(=O)[C@H](C)NC(=O)[C@@H]1CSSC[C@H](NC(=O)[C@@H](N)CCCCN)C(=O)N[C@@H](CC(N)=O)C(=O)N[C@@H]([C@@H](C)O)C(=O)N[C@@H](C)C(=O)N[C@@H]([C@@H](C)O)C(=O)N1)[C@@H](C)O)C(C)C)C(=O)N[C@@H](CC(C)C)C(=O)N[C@@H](CO)C(=O)N[C@@H](CO)C(=O)N[C@H](C(=O)N[C@@H](CC(N)=O)C(=O)N[C@H](C(=O)NCC(=O)N[C@@H](CO)C(=O)N[C@@H](CC(N)=O)C(=O)N[C@H](C(=O)N[C@@H](Cc1ccc(O)cc1)C(N)=O)[C@@H](C)O)C(C)C)[C@@H](C)O [hIAPP, IAPP (1–37, disulfide bridge 2–7, amide), reference compound]
[1]
  induction of apoptosis (increase in cleaved caspase-3), peptide alone: induced apoptosis
[2]; n = 3 to 9
  viable cells relative to vehicle control cells (MTT), peptide alone: 15.6 ± 3.5%
[8]; hIAPP 25 μmol/l with buffer
  hIAPP fibrils by TEM, untreated hIAPP (CTRL): fibrils were observed
[10]
  cleavage of hIAPP by NEPx: no cleavage

B1: NEPx: catalytically compromised NEP^E585V mutant ectodomain, about 80% pure (protein, UniProt P08473 52-750, looked up, variant E585V)
extracellular domain: YDDGICKSSDCIKSAARLIQNMDATTEPCTDFFKYACGGWLKRNVIPETSSRYGNFDILRDELEVVLKDVLQEPKTEDIVAVQKAKALYRSCINESAIDSRGGEPLLKLLPDIYGWPVATENWEQKYGASWTAEKAIAQLNSKYGKKVLINLFVGTDDKNSVNHVIHIDQPRLGLPSRDYYECTGIYKEACTAYVDFMISVARLIRQEERLPIDENQLALEMNKVMELEKEIANATAKPEDRNDPMLLYNKMTLAQIQNNFSLEINGKPFSWLNFTNEIMSTVNISITNEEDVVVYAPEYLTKLKPILTKYSARDLQNLMSWRFIMDLVSSLSRTYKESRNAFRKALYGTTSETATWRRCANYVNGNMENAVGRLYVEAAFAGESKHVVEDLIAQIREVFIQTLDDLTWMDAETKKRAEEKALAIKERIGYPDDIVSNDNKLNNEYLELNYKEDEYFENIIQNLKFSQSKQLKKLREKVDKDEWISGAAVVNAFYSSGRNQIVFPAGILQPPFFSAQQSNSLNYGGIGMVIGHVITHGFDDNGRNFNKDGDLVDWWTQQSASNFKEQSQCMVYQYGNFSWDLAGGQHLNGINTLGENIADNGGLGQAYRAYQNYIKKNGEEKLLPGLDLNHKQLFFLNFAQVWCGTYRPEYAVNSIKTDVHSPGNFRIIGTLQNSAEFSEAFHCRKNSYMNPEKKCRVW
modifications: extracellular domain
[11]
  NEP activity abolished by the E585V mutation: greater than 98%
[11]; fluorescence ex 340/em 425 nm
  activity relative to wild-type NEP activity: ~ 1.7%
[2]; [12]
  viable cells (MTT) with hIAPP in the presence of 400 nmol/l protein: 58.4 ± 9.3%
[8]
  hIAPP fibrils by TEM in the presence of protein: fibrils were observed
[9]; adenovirus prepro-hIAPP-GFP MOI 100, 4, 40 or 400 nmol/l NEPx
  effect on hIAPP overexpression-induced cytotoxicity (MTT), NEPx: had no effect

B2: NEP: recombinant ectodomain of human neprilysin expressed in CHO-S cells (protein, UniProt P08473 52-750, looked up)
extracellular domain: YDDGICKSSDCIKSAARLIQNMDATTEPCTDFFKYACGGWLKRNVIPETSSRYGNFDILRDELEVVLKDVLQEPKTEDIVAVQKAKALYRSCINESAIDSRGGEPLLKLLPDIYGWPVATENWEQKYGASWTAEKAIAQLNSKYGKKVLINLFVGTDDKNSVNHVIHIDQPRLGLPSRDYYECTGIYKEACTAYVDFMISVARLIRQEERLPIDENQLALEMNKVMELEKEIANATAKPEDRNDPMLLYNKMTLAQIQNNFSLEINGKPFSWLNFTNEIMSTVNISITNEEDVVVYAPEYLTKLKPILTKYSARDLQNLMSWRFIMDLVSSLSRTYKESRNAFRKALYGTTSETATWRRCANYVNGNMENAVGRLYVEAAFAGESKHVVEDLIAQIREVFIQTLDDLTWMDAETKKRAEEKALAIKERIGYPDDIVSNDNKLNNEYLELNYKEDEYFENIIQNLKFSQSKQLKKLREKVDKDEWISGAAVVNAFYSSGRNQIVFPAGILQPPFFSAQQSNSLNYGGIGMVIGHEITHGFDDNGRNFNKDGDLVDWWTQQSASNFKEQSQCMVYQYGNFSWDLAGGQHLNGINTLGENIADNGGLGQAYRAYQNYIKKNGEEKLLPGLDLNHKQLFFLNFAQVWCGTYRPEYAVNSIKTDVHSPGNFRIIGTLQNSAEFSEAFHCRKNSYMNPEKKCRVW
modifications: extracellular domain
[2]; 20 μmol/l synthetic hIAPP, 4 nmol/l protein, not statistically significant
  viable cells (MTT) with hIAPP in the presence of 4 nmol/l protein: 39.4 ± 15.3%
[2]; 20 μmol/l synthetic hIAPP, 40 nmol/l protein, mean ± SEM, n = 3 to 9
  viable cells (MTT) with hIAPP in the presence of 40 nmol/l protein: 92.9 ± 9.5%
[2]; [12]
  viable cells (MTT) with hIAPP in the presence of 400 nmol/l protein: 84.5 ± 7.3%
[8]
  hIAPP fibrils by TEM in the presence of protein: fibrils were not seen
[9]
  effect on hIAPP overexpression-induced cytotoxicity (MTT), 400 nmol/l protein: reduced this hIAPP induced cytotoxicity
[9]; adenovirus prepro-hIAPP-GFP MOI 100, 4 or 40 nmol/l
  effect on hIAPP overexpression-induced cytotoxicity (MTT), lower concentrations of NEP: had no effect
